Here are results for 3 compounds from ChEMBL document CHEMBL2069284, “Synthesis and selective anticancer activity of steroidal glycoconjugates” (Eur J Med Chem, 2012).

For data set [1], the system named is Ca-Ski. Nature of the data set: Cytotoxicity against human CaSki cells assessed as LDH release at antiproliferative IC50 after 24 hrs. It counts as cell-based. Put shortly:
(§1)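 Membrane damage was measured as LDH released into the culture supernatant 24 h after treatment; Triton X-100 lysis served as the total-lysis reference and DMSO as the vehicle control. For HeLa, CaSki and ViBo, 7500 cells/well were seeded and the medium was replaced after 24 h before treatment. Data are mean ± SD of three independent experiments in triplicate, analyzed by ANOVA with Tukey's test.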
Background: Release of lactate dehydrogenase indicates damage to the cell membrane.

The subject of data set [2] is HeLa. In words: Antiproliferative activity against human HeLa cells after 24 hrs by crystal violet staining-based method. It counts as functional, cell-based. Summed up:
(§2)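 Cells were cultured in RPMI-1640 with 5% newborn calf serum and benzylpenicillin at 37 °C, 5% CO2, and used in exponential growth. Cells were seeded at 7500/well, grown 24 h, then exposed to a concentration range. Controls received 1% DMSO vehicle. After 24 h, growth was read by crystal violet staining as absorbance at 590 nm, and IC50 was derived.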

Another data set concerns PBMC. In words: Antiproliferative activity against PHA-stimulated and CFSE-labeled human PBMC assessed as proliferation of enriched lymphocyte population at antiproliferative IC50 after 72 hrs by flow cytometric analysis (reference value: 90.13%). It counts as cell-based. Put shortly:
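Enriched lymphocytes from a normal blood donor were obtained by removing cells adherent after 1 h at 37 °C, 5% CO2, then resuspended in RPMI-1640 at 1 × 10⁶ cells/mL. Cells were CFSE-labeled for 15 min at room temperature in the dark, PHA-stimulated and/or treated, and plated at 2 × 10⁵ cells/well with five replicates. After 72 h at 37 °C, cells were PBS-washed, fixed in 1% formaldehyde, and analyzed by flow cytometry (≥20,000 events).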
On the technique in general: In flow cytometry, cells or beads pass a laser one at a time.

Data set [3] relates to Ca-Ski. Nature of the data set: Antiproliferative activity against human CaSki cells after 24 hrs by crystal violet staining-based method. It counts as functional, cell-based. Put shortly: as §2
Data set [4] in a line: Cytotoxicity against human lymphocytes assessed as LDH release at antiproliferative IC50 after 24 hrs. The following applies: lymphocyte. The class given is cell-based. Summed up: as §1
Data set [5] is described as follows: Cytotoxicity against human ViBo cells assessed as LDH release at antiproliferative IC50 after 24 hrs. It counts as cell-based. Put shortly: as §1
Data set [6] is described as follows: (§3) Antiproliferative activity against human ViBo cells after 24 hrs by crystal violet staining-based method. It counts as functional, cell-based. Summed up: as §2
Another data set deals with ViBo. The description is as §3. It counts as functional, cell-based. Put shortly:
as §2

For data set [7], the system named is HeLa. Nature of the data set: Cytotoxicity against human HeLa cells assessed as LDH release at antiproliferative IC50 after 24 hrs. The class given is cell-based. Put shortly: as §1

SMILES strings stand for the structures.

Consider `C[C@@H]1CC[C@@]2(OC1)O[C@H]1C[C@H]3[C@@H]4CC=C5C[C@@H](O[C@@H]6O[C@H](CO)[C@@H](O)[C@H](O)[C@H]6N)CC[C@]5(C)[C@H]4CC[C@]3(C)[C@H]1[C@@H]2C.Cl`, for which the Activity result in the data set on Ca-Ski [1] is on record as “Non-toxic”; in the data set with PBMC, 78.76%; in [4] it was “Non-toxic”; in data set [5] it was “Non-toxic”; in the data set with HeLa [7] it was “Non-toxic”. Besides, the values for the IC50 (in the data set with HeLa [2]; in the data set with Ca-Ski [3]; in [6]) were 41 µM, 41 µM and 82 µM, respectively. Moreover, the inhibition result in the data set with HeLa [2], with Ca-Ski [3] and in the data set on ViBo was “Dose-dependent effect” throughout.
Consider `CC(=O)N[C@H]1[C@H](O[C@H]2CC[C@@]3(C)C(=CC[C@H]4[C@@H]5C[C@@H]6O[C@]7(CC[C@@H](C)CO7)[C@@H](C)[C@@H]6[C@@]5(C)CC[C@@H]43)C2)O[C@H](CO)[C@@H](O)[C@@H]1O`, for which the Activity entry with Ca-Ski [1] is “Non-toxic”; in the data set with PBMC it was 72.58%; in [4], “Non-toxic”; in data set [5], “Non-toxic”; in the data set on HeLa [7] it was “Non-toxic”. Moreover, the IC50 (in general, the concentration at which inhibition is half-maximal) with HeLa [2] was found to be 81 µM; with Ca-Ski [3], 80 µM; in [6] it was 81 µM. Also, the inhibition result in the data set with HeLa [2], in the data set on Ca-Ski [3] and in the data set on ViBo was “Dose-dependent effect” in each case.
With `CC(=O)N[C@H]1[C@H](O[C@H]2CC[C@@]3(C)[C@@H](CC[C@@H]4[C@@H]3CC(=O)[C@]3(C)[C@@H]5[C@H](C[C@@H]43)O[C@]3(CC[C@@H](C)CO3)[C@H]5C)C2)O[C@H](CO)[C@@H](O)[C@@H]1O`, the Activity entry is given as “Non-toxic” with Ca-Ski [1]; 75.59% in the data set with PBMC; “Non-toxic” in data set [4]; “Non-toxic” in data set [5]; “Non-toxic” in the data set with HeLa [7]. Besides, the IC50 is 129 µM with HeLa [2], 136 µM in the data set on Ca-Ski [3] and greater than 142 µM in [6]. For the same compound, the inhibition entry in the data set with HeLa [2], with Ca-Ski [3] and in the data set on ViBo was “Dose-dependent effect” in each case.
